# In PubChem BioAssay AID504382 (The Scripps Research Institute Molecular Screening Center, 2011):
# In all, about 2,500 compounds went through this assay and about 460 (18%) were called active. Only a sample is shown. Unmarked numbers belong to inactive results.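 How the source made its calls: active means mean activation above a cutoff of low control average plus 3 SD from the earlier screen (cut at about 12% in these data); inactive means the rest.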
# Assay: compound fluorescence interference without thin filaments, confirmation, artefact control for cardiac RTF calcium sensitizer project, biochemical (AID 504382)
# Conditions: IANBD fluorescence interference counterscreen, buffer, EC20 Ca2+; at 7.2 µM; stronger effect = higher value; scaled: EC20 calcium 0, EC100 calcium 100
# Outline: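 Medium: MOPS buffer, 190 mM, with KCl, MgCl2, EGTA, NTA, DTT, pH 7.20; Dosing: one dose of 7.2 µM, 0.7% DMSO; Probe or stimulus: calcium at EC20 level, 0.472 mM final; Incubation: 15 min, 25 °C; Evaluation: compound fluorescence interference relative to control well signal range; Signal: fluorescence, 480/540 nm.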
row,Compound,fluorescence artifact activation
1,CCOC(=O)/C(=C\C=C1/Sc2ccccc2N1CC)C(C)=O,0.04%
2,COC(=O)[C@@]1(Cc2ccc(OC)cc2)[C@@H]2C(=CC(=O)[C@H]2CC(=O)C(=O)N2CCCC2)CN1C(=O)c1ccccc1,15% (active)
3,CCOC(=O)COc1c(Cl)cc(C2NC(=S)NC(c3ccccc3)=C2C(C)=O)cc1OC (stereo not given),6.87%
4,O=[N+]([O-])c1ccc(N/N=C/c2ccc(OCc3cccc4ccccc34)cc2)nc1,-0.02%
5,CCC(C)(C)NC(=O)C(c1ccc(F)cc1)N(Cc1ccco1)C(=O)c1cnccn1 (stereo not given),18.7% (active)
6,CCOc1ccc(C2C(C#N)=C(N)SC(N)=C2C#N)cc1OCC,11.7% (active)
7,O=C1S/C(=C/c2ccc(N3CCOCC3)o2)C(=O)N1Cc1c(F)cccc1Cl,5.76%
8,O=C(Nc1ccc(C(=O)N2CCOCC2)cc1)Nc1cccc(Cl)c1,8.09%
9,Cc1ccc(C)c(C(=O)CCC(=O)NCc2ccc(Cl)cc2)c1,0.14%
10,CCN(CC(=O)Nc1ccccc1C(=O)NC1CC1)Cc1cccs1,25.6% (active)
11,Nc1c(C(=O)Nc2ccccc2F)sc2nc(Cc3ccccc3)cc(C(F)(F)F)c12,0.07%
12,N#C/C(=C/c1ccc(-c2ccccc2)o1)c1nc(-c2cccs2)cs1,19.2% (active)
13,C[C@H](CO)N1C[C@H](C)[C@@H](CN(C)Cc2ccncc2)Oc2c(NC(=O)c3ccncc3)cccc2C1=O,1.32%
14,Cn1c(CCNC(=O)c2ccco2)nc2ccccc21,350% (active)
15,CC(C)c1ccc(NS(=O)(=O)c2cccc3cccnc23)cc1,168% (active)
16,COc1ccc(OC)c2[nH]c(=O)c(CCNS(=O)(=O)c3ccc(Cl)cc3)cc12,-0.04%
17,O=c1cc(CN2CCCc3ccccc32)nc2sccn12,0.01%
18,COC1C/C(=N\O)C2OC(c3ccccc3)OCC2O1 (stereo not given),0.43%
19,CN(Cc1ccccc1)C(=O)c1ccc(NC(=O)Cc2ccc(NC(=O)C3CCCN(S(=O)(=O)c4cccc([N+](=O)[O-])c4)C3)cc2)cc1 (stereo not given),0.65%
20,COc1ccc(C(=O)c2sc3nc(C)cc(-c4cccs4)c3c2N)cc1OC,0.66%
21,CCOCCCNc1ccc(-c2ccccc2)nn1,1.31%
22,CC1CC(C)CN(C(=O)Cn2c(-c3nonc3N)nc3ccccc32)C1 (stereo not given),0.07%
23,O=C(NCc1ccc(Cl)cc1)C1CCN(c2cnccn2)CC1,16% (active)
24,O=C1N(c2ccc(Cl)cc2)C(c2ccccc2)N2CCCN12 (stereo not given),-0.06%

row,Compound,fluorescence artifact activation
1,COc1ccc(CCNC(=O)CN(C)S(=O)(=O)c2ccc3c(c2)CCC(=O)N3)cc1OC,-0.01%
2,CCOC(=O)C1CCCN(C2=NC(=O)/C(=C/c3ccc(N(C)C)cc3)S2)C1 (stereo not given),0.84%
3,CCOC(=O)/C(C#N)=C(C)/C=C1\Sc2ccccc2N1CC,4.14%
4,FC(F)(F)c1ccc(-c2nc(=S)[nH][nH]2)cc1,-0.01%
5,Cc1ccc(C(=O)NCC(=O)OCC(=O)c2ccc(Cl)s2)cc1,77.8% (active)
6,Cc1cc(Br)c2c(c1)C(O)(N1CCCCC1C)C(=O)N2 (stereo not given),1.99%
7,COc1ccc(C2OC34CCCCC3C(C#N)(C#N)C2(C#N)C(=N)O4)cc1 (stereo not given),0.16%
8,CCOc1ccc2noc3c2c1C(=O)c1ccccc1-3,0.02%
9,O=S(=O)(Nc1nc2ccccc2nc1N1CCN(c2ccccn2)CC1)c1ccc(Cl)cc1,-0.09%
10,CCOC(=O)C1CCCN(C2=NC(=O)/C(=C/c3ccc(O)c(OC)c3)S2)C1 (stereo not given),0.04%
11,CCCNS(=O)(=O)c1ccc2c(c1)n(C)c(=O)n2C,1.63%
12,Cc1ccc(N2C(=O)[C@@H]3[C@H](C2=O)C2CCCN2[C@@H]3C(=O)c2ccccc2)cc1 (stereo not given in full),65.3% (active)
13,C=CC[C@@H](CC(=O)N(CCO)Cc1ccccc1)C(=O)N[C@@H](COC(=O)[C@@H](CC=C)Cc1ccc(F)cc1)Cc1ccccc1,0.09%
14,CCOC(=O)C1C(=O)NC(SCC(N)=O)=C(C#N)C1c1ccccc1OCC (stereo not given),0.28%
15,COc1ccc(-c2noc(CCC(=O)NCCc3ccccc3)n2)cc1,0.2%
16,CS(=O)(=O)N(CC(=O)NCCSCc1ccccc1)c1ccccc1,0.13%
17,N#CC1CC(c2ccc([N+](=O)[O-])cc2)=NN1c1ccc([N+](=O)[O-])cc1 (stereo not given),0.52%
18,COc1ccc(NC(=O)CC2C(=O)N(Cc3ccco3)C(=S)N2C(C)C)cc1 (stereo not given),23.2% (active)
19,COC1=C/C(=C/c2c(N)n3cc(C)sc3nc2=O)C=CC1=O,-0.03%
20,CC(C)(C)OC(=O)NCCCC[C@@H](C(=O)N1CCN(C(=O)OC(C)(C)C)CC1)n1cc(CCC(=O)O)nn1,0.16%
21,COc1cccc(C(=O)Nc2cc(C(=O)NCc3ccc(C)cc3)ccc2N2CCC3(CC2)CC(c2cccc(Br)c2)=NO3)c1,-0.03%
22,COc1cc(/C=C2\Oc3cc(O)ccc3C2=O)ccc1O,0.16%
23,O=C1CCC/C(=N/NC(=O)c2sc3ccccc3c2Cl)C1,0.36%
24,CSCCC(NC(=O)c1ccc(Cl)cc1)C(=O)OCC(=O)c1ccc[nH]1 (stereo not given),0.05%

row,Compound,fluorescence artifact activation
1,O=C1/C(=C/c2cccc(F)c2)Oc2cc(O)ccc21,-0.06%
2,CC(Sc1nc2ncc(Cl)cc2[nH]1)C(=O)Nc1ccc(C(N)=O)cc1 (stereo not given),-0.03%
3,CC1=CC(=C(C#N)c2nc3ccccc3s2)C=C(C)N1c1ccc(F)cc1,11.2%
4,CC1(C)NC(=O)N(CCCCOc2ccc(Cl)cc2)C1=O,0.28%
5,Cc1ccc(C(=O)/C=C/c2cn(CC(O)CN3CCOCC3)c3ccccc23)cc1 (stereo not given),0.01%
6,N=C1/C(=C\c2coc3ccc(O)cc3c2=O)C(=O)N=C2SC=CN12,-0.02%
7,COC(=O)c1sccc1Oc1ccc(Cl)cc1N1C(=O)CCC1=O,0.03%
8,Cc1cn(COC/C=C/c2ccccc2)c(=O)[nH]c1=O,25.6% (active)
9,Cc1cccc(Nc2c([N+](=O)[O-])c(=O)oc3ccccc23)c1,7.76%
10,O=[n+]1c2c(n([O-])c3cc(F)c(N4CCCC4)cc31)CCC2,18.6% (active)
11,Oc1ccc2ccc3cccc[n+]3c2c1,12.9% (active)
12,COc1ccc(N=Cc2cc3c(cc2O)OC(N)=C(C#N)C3c2ccccc2)cc1 (stereo not given),32.9% (active)
13,CN(N=Nc1nc[nH]c1C(=O)NN)C1CCCCC1,0.38%
14,COc1ccc2c(c1)cc(C(=O)N[C@@H](CCSC)C(=O)N1CCC[C@H]1C(=O)O)n2C,1.37%
15,Cc1cccc(C)c1OCC(C)N (stereo not given),4.83%
16,CN1CCCN(Cc2cccc3ccccc23)CC1,0.24%
17,CC(C)(ONC(=O)Nc1ccccc1Cl)C(=O)O,314% (active)
18,CC(=O)Nc1ccc2nc3c(=O)n(C)c(=O)n(C)c3nc2c1,1.77%
19,COc1cc(CCCN2C(=S)NC[C@@H]2CC2CCCCC2)cc(OC)c1OC,7.7%
20,Cn1nc(-c2ccccc2)c2nc3ccccc3nc21,0.09%
21,CCOC(=O)C1=C(C)N(CCCCCC(=O)O)C(=O)NC1c1ccccc1Cl (stereo not given),0.06%
22,CC(C)n1cnc2c(NCc3ccccc3)cc(N[C@H](C)CO)cc21,-0.08%
23,CCC12OC(=N)C(C#N)(C1C)C(C#N)(C#N)C(c1ccccc1)O2 (stereo not given),-0.03%
24,COc1cc(OC)c(OC)cc1/C=C/C(=O)c1ccc(NS(=O)(=O)c2ccc(C)cc2)cc1,0.29%

row,Compound,fluorescence artifact activation
1,Fc1ccc(-c2nc3ccncc3[nH]2)cc1,1.25%
2,Cc1c(C=O)c2ccccn2c1C(=O)c1cccs1,3.43%
3,CCN(CC)CC(C(=O)N(CC)CC)P(=O)(c1ccccc1)c1ccccc1 (stereo not given),1.03%
4,COc1ccc(CN2CCN(C(=O)c3ccccc3F)CC2)c(OC)c1OC,14.3% (active)
5,CC(C)Sc1nc2ccc(Br)cc2[nH]1,10.8%
6,O=C(CSc1nncc2ccccc12)Nc1ccc(F)cc1,51.6% (active)
7,COc1ccc(N=Nc2nc3ccc(Br)cc3n2C)cc1,0.16%
8,CCOc1ccc(C(C(=O)NC2CCCCC2)N(C(=O)Cc2cccs2)c2ccc(-n3cnnn3)c(OC)c2)cc1 (stereo not given),0.09%
9,CCCCC(=O)Nc1ccc(C(=O)Nc2ccc(OC)cc2[N+](=O)[O-])cc1,2.86%
10,Cc1ccc(N2C(=O)C3C(C(=O)c4ccccc4)=NN(c4ccccc4)C3C2=O)cc1 (stereo not given),5.76%
11,CCN(c1ccccc1)S(=O)(=O)c1ccc(OC)c(NC(=O)Cn2cnc3c2c(=O)n(C)c(=O)n3C)c1,0.38%
12,Cc1c(/C=N/O)c2ccccn2c1C=O,0.97%
13,Cc1ccc(N=Cc2sc(O)c3ccccc23)c(C)c1,0.06%
14,Cc1cc(=O)oc2cc(OCC(=O)OCC(=O)NC(C)C)ccc12,-0.02%
15,COc1cc(/C=N/NC(=O)c2cc(-c3ccccc3Cl)nc3ccccc23)cc(OC)c1O,8.56%
16,O=c1[nH]c(-[n+]2ccccc2)c(/C=N/NC([S-])=Nc2ccccc2)s1,0.03%
17,CN(C)c1ccc(/C=C/c2nc3ccccc3c(=O)n2CCO)cc1,127% (active)
18,O=[N+]([O-])c1cc(-c2ccn[nH]2)ccc1Cl,-0.08%
19,CS(=O)(=O)c1ccc(C(=O)OCC(=O)Nc2cccnc2Cl)cc1[N+](=O)[O-],0%
20,COc1ccc(C(=O)c2ccsc2N)cc1,3.39%
21,CN1CC=C2C(C#N)=C(N)C(C#N)(C#N)[C@H](c3ccoc3)[C@H]2C1,8.68%
22,S=C(Nc1ccc(Cl)cc1)N(CCCN1CCOCC1)Cc1ccco1,0.04%
23,CCNc1nc(SCC(N)=O)nc2sc3c(c12)CCN(C)C3,0.22%
